ChEMBL document CHEMBL4266059, “Synthesis of Cyanoenone-Modified Diterpenoid Analogs as Novel Bmi-1-Mediated Antitumor Agents” (ACS Med Chem Lett, 2018)
Calls of active or inactive are those of the source. The calls are words filed in the database; no cut-off is given here.

Key:
[1] = test system: HCT-116; assay: Inhibition of Bmi1 protein expression in human HCT116 cells after 8 hrs by Western blot analysis; type: functional, cell-based
[2] = test system: HCT-116; assay: Induction of apoptosis in human HCT116 cells at 1 uM after 48 hrs by Annexin V/propidium iodide staining based flow cytometry relative to control; type: functional
[3] = Selectivity index, ratio of IC50 for HAF to IC50 for human HT-29 cells; type: toxicity; details: HAF cells versus HT-29 cells, read-out: Ratio IC50
[4] = test system: HT-29; assay: Antiproliferative activity against human HT-29 cells after 72 hrs by SRB assay; type: functional, cell-based; details: HT-29, 72 h
[5] = test system: HCT-116; assay: Antitumor activity against human HCT116 cells xenografted in nude mouse assessed as tumor growth inhibition at 5 mg/kg/day, ip for 18 days; type: functional, organism-based
Method in brief: (§1)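 HCT116 subcutaneous xenografts in nude mice; mice randomized into groups of n = 6 and given vehicle (DMSO), test article or reference intraperitoneally daily for 18 days, then sacrificed. End points were excised tumor weight and volume, body weight, histology of heart, liver, spleen, lung and kidney, and immunohistochemistry of tumors for Ki67 and Bmi-1.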

[6] = test system: HCT-116; assay: Effect on total H2A protein expression in human HCT116 cells at 0.5 to 4 uM after 8 hrs by Western blot analysis; type: functional, cell-based
Method in brief: (§2)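 HCT116 cells treated with test agents at the indicated concentrations for 8 h. Bmi-1, H2A-K119 ubiquitinated H2A (ub-H2A), total H2A and Ring1b detected by Western blot.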

[7] = test system: HCT-116; assay: Induction of apoptosis in human HCT116 cells after 48 hrs by Annexin V/propidium iodide staining based flow cytometry; type: functional, cell-based
Method in brief: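 HCT116 cells treated for 48 h; apoptosis scored by flow cytometry as early and late apoptotic fractions, compared with untreated controls.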

[8] = Selectivity index, ratio of IC50 for HAF to IC50 for human HCT116 cells; type: toxicity; details: HAF cells versus HCT116 cells, read-out: Ratio IC50
[9] = Selectivity index, ratio of IC50 for HAF to IC50 for human HCT8 cells; type: toxicity; details: HAF cells versus HCT8 cells, read-out: Ratio IC50
[10] = test system: HCT-8; assay: Antiproliferative activity against human HCT8 cells after 72 hrs by SRB assay; type: functional, cell-based; details: HCT-8, 72 h
[11] = test system: HCT-116; assay: Inhibition of cancer stem cell proliferation in human HCT116 cells assessed as decrease in CD133/CD44-positive cell population after 48 hrs by flow cytometry; type: functional, cell-based
Method in brief: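 HCT116 cells, which coexpress CD133 and CD44; the CD133+/CD44+ stem-like population was quantified by flow cytometry after treatment over a concentration series.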

[12] = Antiproliferative activity against HAF after 72 hrs by SRB assay; parameters: species or system Homo sapiens
[13] = test system: HCT-116; assay: Antimigratory activity against human HCT116 cells at 1 uM after 24 hrs by crystal violet staining based transwell migration assay relative to control; type: functional
Method in brief: (§3)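 HCT116 cells in transwell chambers; migration compared with untreated control (0 μM).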

[14] = test system: HCT-116; assay: Antimigratory activity against human HCT116 cells at 0.5 uM after 24 hrs by crystal violet staining based transwell migration assay relative to control; type: functional; method in brief: as §3
[15] = test system: HCT-116; assay: Inhibition of colony formation in human HCT116 cells after 7 days by crystal violet staining based assay; type: functional, cell-based
Method in brief: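 HCT116 colony formation assay over a concentration series; read-out was colony number and size.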

[16] = test system: Mus musculus; assay: Toxicity in nude mouse xenografted with human HCT116 cells assessed as abnormality in liver at 5 to 10 mg/kg/day, ip for 18 days by hematoxylin and eosin staining based microscopic analysis; type: organism-based; details: in vivo, 432 h; method in brief: as §1
[17] = test system: Mus musculus; assay: Toxicity in nude mouse xenografted with human HCT116 cells assessed as abnormality in spleen at 5 to 10 mg/kg/day, ip for 18 days by hematoxylin and eosin staining based microscopic analysis; type: organism-based; details: in vivo, 432 h; method in brief: as §1
[18] = test system: Mus musculus; assay: Toxicity in nude mouse xenografted with human HCT116 cells assessed as change in body weight at 5 to 10 mg/kg/day, ip for 18 days; type: organism-based; details: in vivo, 432 h; method in brief: as §1
[19] = test system: HCT-116; assay: Inhibition of cancer stem cell proliferation in human HCT116 cells assessed as CD133/CD44-positive cell population at 1 uM after 48 hrs by flow cytometry (reference value: 85.1 to 86.6%); type: functional; parameters: scale not given: the % may be the effect or the level left
[20] = biological target: T1, Polycomb complex protein BMI-1 (Homo sapiens) (UniProt P35226); assay: Inhibition of Bmi1 in human HCT116 cells assessed as reduction in H2A-K119Ub level after 8 hrs by Western blot analysis; type: cell-based; method in brief: as §2
T1 sequence (whole entry): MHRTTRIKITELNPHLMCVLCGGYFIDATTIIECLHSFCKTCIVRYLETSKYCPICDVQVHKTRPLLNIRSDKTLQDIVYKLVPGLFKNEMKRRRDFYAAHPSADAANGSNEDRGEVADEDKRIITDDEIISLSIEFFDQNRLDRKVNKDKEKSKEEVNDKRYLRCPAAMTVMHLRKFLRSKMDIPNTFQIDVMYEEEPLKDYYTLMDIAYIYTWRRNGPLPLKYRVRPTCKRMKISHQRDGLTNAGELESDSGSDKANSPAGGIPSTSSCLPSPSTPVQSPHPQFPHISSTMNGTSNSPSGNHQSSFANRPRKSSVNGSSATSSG

[21] = test system: HCT-116; assay: Effect on total Ring1b protein expression in human HCT116 cells at 0.5 to 4 uM after 8 hrs by Western blot analysis; type: functional, cell-based; method in brief: as §2
[22] = test system: HCT-116; assay: Antiproliferative activity against human HCT116 cells after 72 hrs by SRB assay; type: functional, cell-based; details: HCT-116, 72 h
[23] = test system: HCT-116; assay: Antimigratory activity against human HCT116 cells after 24 hrs by crystal violet staining based transwell migration assay; type: functional, cell-based
Method in brief: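 HCT116 cells were tested for migration through a transwell chamber at 0.5 and 1 μM, compared against an untreated (0 μM) control. Significance was assessed versus that control.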

[24] = test system: Mus musculus; assay: Toxicity in nude mouse xenografted with human HCT116 cells assessed as abnormality in lung at 5 to 10 mg/kg/day, ip for 18 days by hematoxylin and eosin staining based microscopic analysis; type: organism-based; details: in vivo, 432 h; method in brief: as §1
[25] = test system: HCT-116; assay: Antitumor activity against human HCT116 cells xenografted in nude mouse assessed as reduction in Ki67 expression in tumor at 5 to 10 mg/kg/day, ip for 18 days by IHC analysis; type: functional, organism-based; method in brief: as §1
[26] = test system: Mus musculus; assay: Toxicity in nude mouse xenografted with human HCT116 cells assessed as abnormality in heart at 5 to 10 mg/kg/day, ip for 18 days by hematoxylin and eosin staining based microscopic analysis; type: organism-based; details: in vivo, 432 h; method in brief: as §1
[27] = test system: Mus musculus; assay: Toxicity in nude mouse xenografted with human HCT116 cells assessed as abnormality in kidney at 5 to 10 mg/kg/day, ip for 18 days by hematoxylin and eosin staining based microscopic analysis; type: organism-based; details: in vivo, 432 h; method in brief: as §1
[28] = test system: Mus musculus; assay: Decrease in Bmi1 expression in tumors of nude mouse xenografted with human HCT116 cells at 5 to 10 mg/kg/day, ip for 18 days by IHC analysis; type: functional, organism-based; method in brief: as §1

SMILES: COc1cc2c(cc1C(=O)Nc1ccccc1OC(F)(F)F)CC[C@H]1C(C)(C)C(=O)C(C#N)=C[C@]21C
- inhibition [1]: Dose-dependent effect
- IC50 ([1]; HCT-116, 8 h): 830 nM
- Activity [2]: 20.29%
- selectivity ratio [3]: 7.3 to 13.1
- IC50 [4]: 450 nM
- TGI [5]: Active
- Activity [6]: inactive
- Activity [7]: Dose-dependent effect
- selectivity ratio [8]: 7.3 to 13.1
- selectivity ratio [9]: 7.3 to 13.1
- IC50 [10]: 360 nM
- inhibition [11]: Dose-dependent effect
- IC50 [12]: 3.28 µM
- Activity [13]: 70%
- Activity [14]: 30%
- inhibition [15]: Dose-dependent effect
- Activity [16]: Non-Toxic
- Activity [17]: Non-Toxic
- Activity [18]: Non-Toxic
- Activity [19]: 56.1%
- inhibition [20]: Dose-dependent effect
- Activity [21]: inactive
- IC50 [22]: 250 nM
- Activity [23]: Dose-dependent effect
- Activity [24]: Non-Toxic
- Activity [25]: Active
- Activity [26]: Non-Toxic
- Activity [27]: Non-Toxic
- Activity [28]: Active
